In PubChem BioAssay AID488910 (Broad Institute, 2010):
Out of some 20,000 compounds screened, about 25 (0.1%) were called active. The entries come from a sample that favours actives as a whole. A number with no mark means an inactive call.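 Rule for the calls: active = mean replicate protection from cytokine-induced ATP loss at least 50% and at least 75% of replicates each reaching 50%; inconclusive = meets only one of the two criteria, mean or replicate share; inactive = fails both the mean and replicate share criteria.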

Test: protection of INS-1E cells from cytokine death, primary screen, ATP luminescence, single point (AID 488910)
Details: INS-1E cytokine-induced death, 48 h, at 10 µM, active compounds read high, normalised: neutral wells 0, positive control 100
In short: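 Material: INS-1E rat cells; Quantity: 8000 cells/well; Buffer or medium: phenol-red-free RPMI with 5% fetal bovine serum; Probe or stimulus: cytokine cocktail of IFN-γ, TNF-α and IL-1β; Compound dosing: single test concentration per compound, delivered by pin transfer; Incubation: 48 h co-treatment, 10 min post-lysis read; Signal: CellTiter-Glo luminescence.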
With C[C@@H]1CN([C@@H](C)CO)C(=O)c2cc(NS(=O)(=O)c3ccc(F)cc3)ccc2O[C@@H]1CN(C)C(=O)NC1CCCCC1 the protection from cytokine-induced ATP loss was -2.78%. With C[C@H](CO)N1C[C@H](C)[C@H](CN(C)Cc2ccccc2)Oc2ccc(NC(=O)Cc3ccccc3)cc2C1=O the protection from cytokine-induced ATP loss was 0.0546%. Work on CC(C)NC(=O)Nc1cccc2c1O[C@@H](CN(C)Cc1ccc(C(=O)O)cc1)[C@@H](C)CN([C@H](C)CO)C2=O yielded a protection from cytokine-induced ATP loss of 5.94%. C[C@@H]1CN([C@H](C)CO)C(=O)Cc2cc(NC(=O)c3ccncc3)ccc2O[C@@H]1CN(C)Cc1ccncc1 gave a protection from cytokine-induced ATP loss of 13.2%. Cc1noc(C)c1NC(=O)N(C)C[C@H]1Oc2c(NS(=O)(=O)c3cccs3)cccc2C(=O)N([C@@H](C)CO)C[C@@H]1C gave a protection from cytokine-induced ATP loss of 3.62%. Work on C[C@H](CO)N1C[C@H](C)[C@@H](CN(C)S(=O)(=O)c2ccccc2)Oc2c(NC(=O)c3ccc(-c4nccs4)cc3)cccc2C1=O yielded a protection from cytokine-induced ATP loss of 5.11%. For CC(C)NC(=O)N(C)C[C@@H]1Oc2c(cccc2N(C)C)C(=O)N([C@@H](C)CO)C[C@H]1C, the protection from cytokine-induced ATP loss was 10.2%. With C[C@@H]1CN([C@H](C)CO)C(=O)Cc2cc(NC(=O)CCCCCC(=O)Nc3ccccc3N)ccc2O[C@H]1CN(C)S(=O)(=O)c1ccc(F)cc1 the protection from cytokine-induced ATP loss was 9.28%. Work on C[C@H]1CN([C@@H](C)CO)C(=O)c2cccc(NC(=O)Nc3ccc(C(F)(F)F)cc3)c2O[C@@H]1CN(C)Cc1ccccc1 yielded a protection from cytokine-induced ATP loss of -19.3%. In the case of CNC[C@H]1OCCCC[C@@H](C)Oc2ccc(NC(=O)Cc3ccccc3)cc2C(=O)N([C@H](C)CO)C[C@@H]1C, the protection from cytokine-induced ATP loss was -7.6%. In the case of C[C@@H]1CN([C@@H](C)CO)C(=O)c2cccc(NC(=O)C3CC3)c2O[C@@H]1CN(C)C, the protection from cytokine-induced ATP loss was 3.84%. Cc1ccc(S(=O)(=O)Nc2cccc3c2O[C@@H](CN(C)S(=O)(=O)c2cccs2)[C@@H](C)CN([C@@H](C)CO)C3=O)cc1 gave a protection from cytokine-induced ATP loss of -0.391%. For C[C@@H]1CN([C@@H](C)CO)C(=O)c2cccc(NC(=O)C3CC3)c2O[C@@H]1CN(C)Cc1ccccc1, the protection from cytokine-induced ATP loss was 1.55%. Cc1noc(C)c1S(=O)(=O)Nc1ccc2c(c1)CC(=O)N([C@H](C)CO)C[C@H](C)[C@H](CN(C)S(=O)(=O)c1cn(C)cn1)O2 showed a protection from cytokine-induced ATP loss of 15.3%. COc1ccc(NC(=O)N(C)C[C@H]2Oc3c(NC(=O)Nc4cccc5ccccc45)cccc3C(=O)N([C@H](C)CO)C[C@@H]2C)cc1 gave a protection from cytokine-induced ATP loss of -0.252%. Molecule C[C@H]1CN([C@@H](C)CO)C(=O)Cc2cc(NC(=O)Nc3ccc(F)cc3)ccc2O[C@H]1CN(C)C(=O)Nc1ccc(C(F)(F)F)cc1 has a protection from cytokine-induced ATP loss of -14.8%. Molecule Cc1noc(C)c1S(=O)(=O)Nc1ccc2c(c1)C(=O)N([C@@H](C)CO)C[C@@H](C)[C@H](CN(C)Cc1ccc(-c3ccccc3)cc1)O2 has a protection from cytokine-induced ATP loss of -8.15%. COC(=O)CCCCCCC(=O)N/N=C/c1cccc(Br)c1 showed a protection from cytokine-induced ATP loss of 21.3%. Work on C[C@H]1CN([C@@H](C)CO)C(=O)c2cc(NS(=O)(=O)c3cccs3)ccc2O[C@@H]1CN(C)C(=O)Nc1ccccc1 yielded a protection from cytokine-induced ATP loss of 10.2%. C[C@H]1CN([C@@H](C)CO)C(=O)Cc2cc(NC(=O)Nc3ccc(F)cc3)ccc2O[C@H]1CN(C)S(=O)(=O)c1ccc(F)cc1 gave a protection from cytokine-induced ATP loss of -1.52%. With C[C@@H]1CN([C@@H](C)CO)C(=O)c2cc(NS(=O)(=O)c3cccs3)ccc2O[C@@H]1CN(C)S(=O)(=O)c1ccc(F)cc1 the protection from cytokine-induced ATP loss was -0.641%. For C[C@@H]1CN([C@@H](C)CO)C(=O)c2cc(NC(=O)C3CCCCC3)ccc2O[C@@H]1CN(C)Cc1ccc(C(=O)O)cc1, the protection from cytokine-induced ATP loss was 3.82%. For C[C@@H]1CN([C@H](C)CO)C(=O)c2cccc(NS(=O)(=O)c3ccc(F)cc3)c2O[C@@H]1CN(C)C(=O)Nc1ccc(C(F)(F)F)cc1, the protection from cytokine-induced ATP loss was -38%. Molecule O=C(O)CCCCCCC(=O)N/N=C/c1ccncc1Br has a protection from cytokine-induced ATP loss of 6.66%. For Cc1noc(C)c1NC(=O)N(C)C[C@H]1OCCCC[C@@H](C)Oc2ccc(NC(=O)NC(C)C)cc2C(=O)N([C@H](C)CO)C[C@@H]1C, the protection from cytokine-induced ATP loss was -5.7%. Molecule C[C@H]1CN([C@@H](C)CO)C(=O)c2cc(NC(=O)Cn3cnnn3)ccc2O[C@@H]1CN(C)C(=O)Nc1ccccc1 has a protection from cytokine-induced ATP loss of 2.24%. COc1ccc(S(=O)(=O)Nc2ccc3c(c2)CC(=O)N([C@H](C)CO)C[C@@H](C)[C@@H](CN(C)C(=O)Nc2cccc4ccccc24)O3)cc1 showed a protection from cytokine-induced ATP loss of 0.838%. CNC[C@H]1Oc2ccc(NC(=O)C3CCCCC3)cc2C(=O)N([C@H](C)CO)C[C@@H]1C showed a protection from cytokine-induced ATP loss of 1.62%. C[C@@H]1CN([C@@H](C)CO)C(=O)Cc2cc(NC(=O)Nc3ccc(F)cc3)ccc2O[C@@H]1CN(C)S(=O)(=O)c1ccccc1 gave a protection from cytokine-induced ATP loss of 13.1%. Molecule C[C@@H]1CCCCO[C@H](CN(C)CC2CC2)[C@@H](C)CN([C@H](C)CO)C(=O)c2cc(NC(=O)Cc3ccccc3)ccc2O1 has a protection from cytokine-induced ATP loss of -0.194%. Work on C[C@H](CO)N1C[C@H](C)[C@H](CN(C)C(=O)Nc2cccc3ccccc23)Oc2ccc(NS(C)(=O)=O)cc2C1=O yielded a protection from cytokine-induced ATP loss of 4.67%. For C[C@@H]1CCCCO[C@@H](CN(C)C(=O)CCCN(C)C)[C@@H](C)CN([C@H](C)CO)C(=O)c2cc(NC(=O)Nc3ccc(F)cc3)ccc2O1, the protection from cytokine-induced ATP loss was 9.84%. Molecule C[C@@H]1CN([C@@H](C)CO)C(=O)c2cccc(NC(=O)Nc3cccc4ccccc34)c2O[C@@H]1CN(C)CC1CC1 has a protection from cytokine-induced ATP loss of 2.15%. For C[C@H]1CN([C@@H](C)CO)C(=O)c2cc(NC(=O)C3CCCCC3)ccc2O[C@H]1CN(C)S(=O)(=O)c1cn(C)cn1, the protection from cytokine-induced ATP loss was 2.64%. In the case of Cc1ccc(S(=O)(=O)N(C)C[C@H]2Oc3ccc(NC(=O)CCCCCC(=O)Nc4ccccc4N)cc3C(=O)N([C@H](C)CO)C[C@H]2C)cc1, the protection from cytokine-induced ATP loss was -6.48%. Molecule C[C@H](CO)N1C[C@H](C)[C@H](CN(C)Cc2ccc(Oc3ccccc3)cc2)Oc2c(NC(=O)CCCCCC(=O)Nc3ccccc3N)cccc2C1=O has a protection from cytokine-induced ATP loss of -9.83%. Molecule C[C@@H]1CN([C@H](C)CO)C(=O)c2cc(NC(=O)CCCCCC(=O)Nc3ccccc3N)ccc2O[C@H]1CN(C)C(=O)Nc1ccc(C(F)(F)F)cc1 has a protection from cytokine-induced ATP loss of 1.3%.
